Results reported in article PMC3542617 (Cell Death & Disease, 2012).
Entries after “also recorded” stand apart in the source; their conditions may differ.

Experiments:
[1] = system: MiaPaCa-2 xenografts; experiment: Tumor growth delay, MiaPaCa-2 xenografts; format: in vivo, mice; details: experiment III
How it was run: (§1)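 Female Balb/c nude mice were inoculated s.c. with 10^6 cells in serum-free medium plus Matrigel and randomized at ~80 mm3 (day 0). […] Tumor volume was tracked to 600 mm3 (TV600); n=4–5.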

[2] = system: γH2AX in PSN-1 tumor xenografts; experiment: SPECT imaging of γH2AX in pancreatic tumor xenografts; format: in vivo, mice
How it was run: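 111In-DTPA–anti-γH2AX-Tat was injected 2 h before radiation, and SPECT/CT was run at 24 h post-XRT. Tumor uptake came from volume-of-interest analysis as %ID/g; organs were then removed, weighed and counted.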

[3] = system: fibroblasts (HFL-1, MRC5); experiment: Clonogenic survival assay, normal fibroblasts; format: cell-based, human; details: VE-822 80 nM
[4] = system: phospho-Ser345-Chk1 in HFL-1 normal fibroblasts; experiment: Phospho-Chk1; format: cell-based, human; details: VE-822 80 nM
How it was run: (§2)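 Lysates were taken 2 h post-XRT or 4 h post-gemcitabine, after cold PBS rinse, in reducing Triton lysis buffer. Phospho-Chk1 antibody was used at 1:1000; β-actin was the loading control.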

[5] = system: tumor xenograft vessel density; experiment: Tumor vessel density; format: in vivo, mice
How it was run: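 Frozen xenograft tumors were cut into 10-μm sections, treated with 0.3% H2O2 for 20 min, then blocked in TNB for 30 min. Sections were stained 1 h with rat anti-mouse CD31 (1:50), then anti-rat […]. Vessels per field were counted in five random viable 10× fields per tumor, n=4–5 tumors per group.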

[6] = system: PDAC cells (PSN-1, MiaPaCa-2, PancM); experiment: Clonogenic survival assay, pancreatic cancer cells; format: cell-based
[7] = system: phospho-Ser-345-Chk1 in PSN-1 xenografts; experiment: Chk1 phosphorylation; format: in vivo, mice; details: VE-822 60 mg/kg d0, 1; gemcitabine 100 mg/kg d0; XRT 6 Gy d1; 2 h post-XRT
[8] = system: PSN-1 cells; experiment: Apoptosis in vitro assay; format: cell-based; details: for apoptosis, single agent: VE-822 80 nM or gemcitabine 10 nM, 48 h after XRT time point
How it was run: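 For PSN-1 cells, gemcitabine (10 nM) was given 24 h pre-XRT, then replaced with fresh medium. […] Cells were analysed at 48 h post-XRT by Annexin V-FITC/PI flow cytometry to separate early apoptotic from necrotic cells.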

[9] = system: phospho-Ser345-Chk1; experiment: Immunoblot for Chk1 phosphorylation; format: cell-based; details: VE-822 80 nM; gemcitabine 100 nM, XRT 6 Gy; PDAC cells
How it was run: as §2

[10] = system: PSN-1 and MiaPaCa-2 cells; experiment: Analysis of γH2AX, 53BP1 and Rad51 foci; format: cell-based
[11] = system: small intestine (jejunum); experiment: Intestinal damage after abdominal XRT; format: in vivo, mice
[12] = system: ATM, Chk2 or DNA-PK phosphorylation; experiment: Immunoblot for ATM/Chk2 and DNA-PK phosphorylation; format: cell-based; details: VE-822 80 nmol/L; XRT 6 Gy
[13] = biological target: T1, ATM (Homo sapiens, UniProt Q13315); experiment: Cellular inhibition of ATR and related kinases; format: cell-based
T1 sequence (Q13315 whole entry, species assumed): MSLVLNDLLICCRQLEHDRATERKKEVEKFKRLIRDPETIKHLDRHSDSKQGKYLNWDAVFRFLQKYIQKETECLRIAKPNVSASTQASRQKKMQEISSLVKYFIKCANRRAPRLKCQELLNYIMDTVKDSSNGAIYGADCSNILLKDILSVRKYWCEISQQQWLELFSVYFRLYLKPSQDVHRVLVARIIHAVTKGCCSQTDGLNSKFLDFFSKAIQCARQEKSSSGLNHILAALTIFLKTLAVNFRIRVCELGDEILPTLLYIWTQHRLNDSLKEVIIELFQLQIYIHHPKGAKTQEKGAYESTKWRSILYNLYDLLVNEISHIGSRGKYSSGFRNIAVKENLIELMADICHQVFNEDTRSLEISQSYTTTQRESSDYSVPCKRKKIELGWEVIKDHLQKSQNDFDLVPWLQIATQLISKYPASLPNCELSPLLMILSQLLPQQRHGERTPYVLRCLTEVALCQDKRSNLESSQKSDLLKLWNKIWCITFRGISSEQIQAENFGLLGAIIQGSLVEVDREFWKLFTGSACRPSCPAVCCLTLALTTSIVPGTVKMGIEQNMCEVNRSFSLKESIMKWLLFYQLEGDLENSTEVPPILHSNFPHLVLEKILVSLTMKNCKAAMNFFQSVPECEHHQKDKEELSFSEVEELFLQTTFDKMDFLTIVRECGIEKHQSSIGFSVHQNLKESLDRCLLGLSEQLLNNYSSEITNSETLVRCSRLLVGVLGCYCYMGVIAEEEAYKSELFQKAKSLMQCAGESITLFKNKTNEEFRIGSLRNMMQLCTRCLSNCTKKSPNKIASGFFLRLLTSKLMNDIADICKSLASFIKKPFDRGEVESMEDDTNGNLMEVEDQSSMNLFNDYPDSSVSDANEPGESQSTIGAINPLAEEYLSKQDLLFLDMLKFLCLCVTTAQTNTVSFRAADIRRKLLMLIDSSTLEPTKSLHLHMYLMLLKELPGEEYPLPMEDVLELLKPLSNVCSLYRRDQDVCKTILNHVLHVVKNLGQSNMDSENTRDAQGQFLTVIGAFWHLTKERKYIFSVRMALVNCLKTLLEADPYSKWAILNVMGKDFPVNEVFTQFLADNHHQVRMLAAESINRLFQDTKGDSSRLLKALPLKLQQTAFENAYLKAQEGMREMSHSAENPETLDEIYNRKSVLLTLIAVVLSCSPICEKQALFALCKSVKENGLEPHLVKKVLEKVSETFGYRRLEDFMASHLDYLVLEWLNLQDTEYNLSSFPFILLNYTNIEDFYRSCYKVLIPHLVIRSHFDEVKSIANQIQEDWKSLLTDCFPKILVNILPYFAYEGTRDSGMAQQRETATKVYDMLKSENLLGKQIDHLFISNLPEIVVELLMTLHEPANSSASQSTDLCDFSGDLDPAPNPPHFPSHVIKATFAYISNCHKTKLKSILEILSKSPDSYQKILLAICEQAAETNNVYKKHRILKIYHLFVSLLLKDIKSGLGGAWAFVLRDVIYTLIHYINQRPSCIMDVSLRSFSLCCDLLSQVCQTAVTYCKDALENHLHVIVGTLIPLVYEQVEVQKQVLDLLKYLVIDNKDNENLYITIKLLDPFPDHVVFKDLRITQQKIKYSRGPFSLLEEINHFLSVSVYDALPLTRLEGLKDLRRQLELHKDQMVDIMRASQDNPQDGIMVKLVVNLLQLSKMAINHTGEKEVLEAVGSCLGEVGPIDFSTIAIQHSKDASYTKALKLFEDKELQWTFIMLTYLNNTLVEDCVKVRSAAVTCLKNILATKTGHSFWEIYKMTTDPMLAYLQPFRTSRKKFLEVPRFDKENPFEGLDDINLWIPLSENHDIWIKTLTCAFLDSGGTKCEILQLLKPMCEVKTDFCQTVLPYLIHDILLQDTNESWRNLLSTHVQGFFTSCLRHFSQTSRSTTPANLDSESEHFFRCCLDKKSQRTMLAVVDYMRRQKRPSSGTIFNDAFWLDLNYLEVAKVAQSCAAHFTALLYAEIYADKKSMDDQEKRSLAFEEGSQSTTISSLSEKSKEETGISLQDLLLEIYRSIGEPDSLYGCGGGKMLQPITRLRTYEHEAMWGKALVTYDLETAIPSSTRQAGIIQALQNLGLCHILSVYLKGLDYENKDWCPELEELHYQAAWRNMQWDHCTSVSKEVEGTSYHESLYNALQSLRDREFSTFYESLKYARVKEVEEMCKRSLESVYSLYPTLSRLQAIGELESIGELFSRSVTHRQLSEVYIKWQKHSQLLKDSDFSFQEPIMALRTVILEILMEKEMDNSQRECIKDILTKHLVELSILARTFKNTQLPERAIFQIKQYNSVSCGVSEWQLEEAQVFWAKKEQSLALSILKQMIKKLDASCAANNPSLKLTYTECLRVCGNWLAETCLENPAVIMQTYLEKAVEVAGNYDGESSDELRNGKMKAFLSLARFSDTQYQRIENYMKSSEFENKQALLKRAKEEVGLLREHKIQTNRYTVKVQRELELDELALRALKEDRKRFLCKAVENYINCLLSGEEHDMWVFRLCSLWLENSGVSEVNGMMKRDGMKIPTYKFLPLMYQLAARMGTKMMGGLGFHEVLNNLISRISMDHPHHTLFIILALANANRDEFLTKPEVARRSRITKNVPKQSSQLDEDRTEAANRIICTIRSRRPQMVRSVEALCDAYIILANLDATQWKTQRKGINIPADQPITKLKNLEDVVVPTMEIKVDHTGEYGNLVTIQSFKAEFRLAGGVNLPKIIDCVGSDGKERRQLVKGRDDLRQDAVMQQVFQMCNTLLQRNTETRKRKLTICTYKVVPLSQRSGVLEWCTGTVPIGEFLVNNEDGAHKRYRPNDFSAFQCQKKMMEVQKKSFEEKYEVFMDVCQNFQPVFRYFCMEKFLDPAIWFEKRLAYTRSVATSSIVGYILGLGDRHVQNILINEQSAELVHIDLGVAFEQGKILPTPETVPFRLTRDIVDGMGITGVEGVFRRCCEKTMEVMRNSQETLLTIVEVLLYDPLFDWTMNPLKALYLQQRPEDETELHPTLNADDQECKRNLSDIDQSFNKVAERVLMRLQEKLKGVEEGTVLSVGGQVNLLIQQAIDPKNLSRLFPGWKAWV

[14] = biological target: T2, DNA-PK (Homo sapiens, UniProt P78527); experiment: Biochemical inhibition of ATR and related kinases
[15] = biological target: PI3Kγ (Homo sapiens, UniProt P48736); experiment: Biochemical inhibition of ATR and related kinases
Chain of PI3Kγ (P48736 whole entry, species assumed): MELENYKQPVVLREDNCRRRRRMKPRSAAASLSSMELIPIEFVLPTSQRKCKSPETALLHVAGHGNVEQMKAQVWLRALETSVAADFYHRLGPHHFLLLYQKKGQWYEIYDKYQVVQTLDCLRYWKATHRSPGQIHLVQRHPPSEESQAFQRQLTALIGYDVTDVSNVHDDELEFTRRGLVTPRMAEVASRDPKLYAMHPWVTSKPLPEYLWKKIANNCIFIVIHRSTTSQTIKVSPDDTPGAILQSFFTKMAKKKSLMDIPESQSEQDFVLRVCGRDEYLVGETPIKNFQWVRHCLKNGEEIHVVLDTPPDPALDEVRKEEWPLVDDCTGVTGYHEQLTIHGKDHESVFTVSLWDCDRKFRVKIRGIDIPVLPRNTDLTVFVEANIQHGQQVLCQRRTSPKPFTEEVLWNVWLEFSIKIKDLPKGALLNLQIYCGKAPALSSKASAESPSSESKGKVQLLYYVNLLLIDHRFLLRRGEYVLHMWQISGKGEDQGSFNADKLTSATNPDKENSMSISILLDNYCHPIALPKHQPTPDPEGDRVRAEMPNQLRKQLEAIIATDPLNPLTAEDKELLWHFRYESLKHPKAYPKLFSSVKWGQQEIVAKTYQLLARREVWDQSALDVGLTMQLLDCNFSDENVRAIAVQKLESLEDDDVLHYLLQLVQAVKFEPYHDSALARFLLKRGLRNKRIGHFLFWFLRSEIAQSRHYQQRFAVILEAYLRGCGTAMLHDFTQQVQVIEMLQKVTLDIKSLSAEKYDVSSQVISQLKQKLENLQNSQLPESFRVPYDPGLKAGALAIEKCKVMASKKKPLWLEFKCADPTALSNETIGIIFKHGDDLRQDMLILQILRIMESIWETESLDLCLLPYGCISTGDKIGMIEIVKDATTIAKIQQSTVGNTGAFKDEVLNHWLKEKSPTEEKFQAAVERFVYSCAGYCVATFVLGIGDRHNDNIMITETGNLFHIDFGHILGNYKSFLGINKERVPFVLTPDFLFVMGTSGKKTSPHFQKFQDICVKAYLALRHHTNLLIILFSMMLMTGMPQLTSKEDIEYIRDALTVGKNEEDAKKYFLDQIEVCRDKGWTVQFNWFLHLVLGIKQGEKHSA

[16] = biological target: mTOR (Homo sapiens, UniProt P42345); experiment: Biochemical inhibition of ATR and related kinases
[17] = system: human dermal microvascular endothelial cells (HDMECs); experiment: Capillary tube formation; format: cell-based; details: VE-822 80 nM; XRT 6 Gy or gemcitabine 50 nM
[18] = Body weight of mice in growth delay experiments; format: in vivo
[19] = system: PSN-1 xenografts; experiment: Tumor growth delay, PSN-1 xenografts; format: in vivo, mice
How it was run: as §1

[20] = biological target: T2, DNA-PK; experiment: Cellular inhibition of ATR and related kinases; format: cell-based
[21] = system: PSN-1 and MiaPaCa-2 cells; experiment: Cell-cycle assay; format: cell-based
[22] = biological target: T1, ATM; experiment: Biochemical inhibition of ATR and related kinases

**Q.** Which “tumor growth, VE-822 alone vs control” value ([1]; 60 mg/kg days 0–5) does the source give for `CNCc1ccc(-c2cc(-c3nc(-c4ccc(S(=O)(=O)C(C)C)cc4)cnc3N)on2)cc1` [VE-822] here?
**A.** no statistical change in tumor growth

**Q.** And the “tumors that regrew, VE-822 + XRT” value ([1]; 60 mg/kg days 0–5, 6 Gy day 1, n=4)?
**A.** 2/4

**Q.** And the “TV600 of regrowing tumors, VE-822 + XRT vs XRT” value ([1]; two regrowing tumors, P<0.001)?
**A.** significantly longer than the TV600 for the XRT1 group

**Q.** What about the “tumor uptake of 111In-DTPA–anti-γH2AX-Tat, VE-822 alone” value ([2]; 60 mg/Kg days 0 and 1) of the same compound?
**A.** no elevation in uptake

**Q.** What about the “tumor uptake of 111In-DTPA–anti-γH2AX-Tat, VE-822 plus XRT, higher compared with XRT” value ([2]; 60 mg/Kg days 0 and 1, 6 Gy day 1, 24 h post-XRT, P<0.05) of the same compound?
**A.** 44%

**Q.** And the “clonogenic survival of normal fibroblasts after XRT or gemcitabine” value [3]?
**A.** did not alter clonogenic survival of fibroblasts

**Q.** And the “phospho-Ser345-Chk1 after gemcitabine, XRT or chemoradiotherapy” value [4]?
**A.** reduced phospho-Ser345-Chk1

**Q.** What about the “vessel density, addition of VE-822 and/or XRT to gemcitabine” value ([5]; growth delay experiment V) of the same compound?
**A.** did not alter vessel density significantly

**Q.** What about the “vessel density, VE-822 alone or with XRT” value ([5]; growth delay experiments I-III) of the same compound?
**A.** did not alter vessel density

**Q.** And the “clonogenic survival of irradiated PDAC” value ([6]; VE-822 80 nM, 1 h before until 18 h post-XRT)?
**A.** decreased survival of irradiated PDAC

**Q.** And the “reduction of survival after chemoradiotherapy (triple combination)” value ([6]; gemcitabine 10 or 5 nM 24 h, VE-822 80 nM, XRT 4 Gy)?
**A.** dramatically more after chemoradiotherapy

**Q.** What about the “reduction of survival on adding VE-822 to gemcitabine” value ([6]; gemcitabine 24 h, then VE-822 80 nM 18 h) of the same compound?
**A.** 2–3 fold

**Q.** And the “phospho-Ser-345-Chk1 in xenografts after DNA-damaging agents” value [7]?
**A.** inhibited phospho-Ser-345-Chk1 in xenografts

**Q.** What about the “apoptosis, single agent” value [8] of the same compound?
**A.** little effect

**Q.** And the “apoptosis, combinations of VE-822, XRT and/or gemcitabine” value ([8]; VE-822 80 nM, XRT 6 Gy, gemcitabine 10 nM, strongest in triple combination)?
**A.** enhanced early and late apoptosis

**Q.** And the “phospho-Ser345-Chk1 after gemcitabine, XRT or both” value [9]?
**A.** reduced phospho-Ser345-Chk1

**Q.** And the “residual γH2AX and 53BP1 foci” value ([10]; VE-822 80 nM 1 h before XRT 6 Gy, 24 h post-XRT, vs XRT)?
**A.** increased XRT-induced residual γH2AX and 53BP1 foci

**Q.** What about the Rad51 foci ([10]; VE-822 80 nM pre-treatment, XRT 6 Gy, 6 h post-XRT) of the same compound?
**A.** decreased Rad51 foci after XRT

**Q.** What about the “γH2AX, 53BP1 or Rad51 foci, VE-822 alone” value ([10]; VE-822 alone (data not shown)) of the same compound?
**A.** no effect on γH2AX, 53BP1 or Rad51 foci

**Q.** What about the “villus tip loss and villi length, VE-822 + XRT vs XRT alone” value ([11]; 60 mg/kg days 0, 2, 4, 6 Gy day 0, day 5) of the same compound?
**A.** did not increase villus tip loss or villi shortening

**Q.** And the “body weight loss, combination vs XRT-only” value ([11]; abdominal XRT 6 Gy)?
**A.** equivalent body weight loss

**Q.** And the “ATM, Chk2 or DNA-PK phosphorylation in response to radiation” value [12]?
**A.** did not inhibit ATM, Chk2 or DNA-PK phosphorylation

**Q.** What about the IC50 [13] of the same compound?
**A.** 2600 nM

**Q.** And the Ki [14]?
**A.** > 4000 nM

**Q.** And the Ki [15]?
**A.** 220 nM

**Q.** And the Ki [16]?
**A.** > 1000 nM

**Q.** And the “tube formation after XRT or gemcitabine” value [17]?
**A.** did not modify tube formation

**Q.** And the body weight ([18]; growth delay experiment I)?
**A.** No body weight loss

**Q.** What about the body weight ([18]; growth delay experiment II) of the same compound?
**A.** no effects on body weight

**Q.** What about the body weight ([18]; growth delay experiment III) of the same compound?
**A.** no weight loss

**Q.** And the body weight ([18]; growth delay experiment IV)?
**A.** No weight loss

**Q.** What about the body weight ([18]; growth delay experiment V) of the same compound?
**A.** no weight loss

**Q.** And the “tumor growth, VE-822 alone” value ([19]; experiment I, 60 mg/kg days 0–5)?
**A.** no effect on tumor growth

**Q.** And the “TV600 (time to 600 mm^3), XRT plus VE-822 vs XRT alone” value ([19]; experiment I, 60 mg/kg for 6 or 4 days, 6 Gy day 1, P<0.001)?
**A.** more than doubled the TV600 of XRT alone

**Q.** What about the “tumor regrowth, VE-822 + fractionated XRT vs fractionated XRT” value ([19]; experiment II, 60 mg/kg days 0–5, 5 x 2 Gy days 1–5, P<0.001) of the same compound?
**A.** significantly delayed regrowth compared with XRT1–5

**Q.** What about the “radiosensitisation (TV400) with intermittent dosing” value ([19]; experiment IV, 15, 30 and 60 mg/kg, days 0, 2 and 4, 6 Gy) of the same compound?
**A.** dose-dependent radiosensitisation response

**Q.** And the “tumor growth delay, gemcitabine + XRT + VE-822 vs gemcitabine + XRT” value ([19]; experiment V, P<0.001)?
**A.** substantially prolonged the tumor growth delay compared with the Gem0XRT1 group

**Q.** And the “tumor growth delay, VE-822 + XRT vs XRT” value ([19]; experiment V, VE-822 60 mg/kg d1, 3, 5, XRT d1, P<0.05)?
**A.** significantly longer compared with the XRT1 group

**Q.** What about the “TV400, gemcitabine + VE-822 vs gemcitabine alone” value ([19]; experiment V, gemcitabine 100 mg/kg d0, VE-822 60 mg/kg d1, 3, 5, P>0.05) of the same compound?
**A.** did not significantly increase TV400 compared with gemcitabine alone

**Q.** What about the IC50 [20] of the same compound?
**A.** 18100 nM

**Q.** And the “XRT-enriched G2/M-phase-fraction” value ([21]; VE-822 80 nM + XRT 6 Gy)?
**A.** abrogated by co-treatment with VE-822

**Q.** And the “cell-cycle distribution, VE-822 alone” value ([21]; VE-822 80 nM, 12 h and 24 h)?
**A.** increased the G1-phase-fraction

**Q.** What about the “gemcitabine-induced S-phase arrest” value ([21]; gemcitabine 10 nM then VE-822 80 nM) of the same compound?
**A.** not affected by VE-822

**Q.** What about the Ki [22] of the same compound?
**A.** 34 nM

**Q.** With `Nc1ccn([C@@H]2O[C@H](CO)[C@@H](O)C2(F)F)c(=O)n1` [gemcitabine, reference compound] as the compound, how does the “vessel density after gemcitabine” value ([5]; growth delay experiment V) read?
**A.** significantly reduced vessel density

**Q.** What about the “apoptosis, single agent” value [8] of the same compound?
**A.** increased apoptosis slightly

**Q.** And the “tumor growth, gemcitabine alone” value ([19]; 100 mg/kg i.p. day 0)?
**A.** did not alter tumor growth significantly; also recorded: does not itself lead to tumor growth delay

**Q.** What about the “tumor growth delay, gemcitabine + XRT vs gemcitabine” value ([19]; experiment V, P<0.05) of the same compound?
**A.** increased tumor growth delay compared with Gem0
